{"source": "paper PMC5771882", "about": "(Biochemistry, 2017)", "key": {"[1]": {"target": "HSP70-1A/B (Homo sapiens, UniProt P0DMV8)", "sequence (P0DMV8 whole entry)": "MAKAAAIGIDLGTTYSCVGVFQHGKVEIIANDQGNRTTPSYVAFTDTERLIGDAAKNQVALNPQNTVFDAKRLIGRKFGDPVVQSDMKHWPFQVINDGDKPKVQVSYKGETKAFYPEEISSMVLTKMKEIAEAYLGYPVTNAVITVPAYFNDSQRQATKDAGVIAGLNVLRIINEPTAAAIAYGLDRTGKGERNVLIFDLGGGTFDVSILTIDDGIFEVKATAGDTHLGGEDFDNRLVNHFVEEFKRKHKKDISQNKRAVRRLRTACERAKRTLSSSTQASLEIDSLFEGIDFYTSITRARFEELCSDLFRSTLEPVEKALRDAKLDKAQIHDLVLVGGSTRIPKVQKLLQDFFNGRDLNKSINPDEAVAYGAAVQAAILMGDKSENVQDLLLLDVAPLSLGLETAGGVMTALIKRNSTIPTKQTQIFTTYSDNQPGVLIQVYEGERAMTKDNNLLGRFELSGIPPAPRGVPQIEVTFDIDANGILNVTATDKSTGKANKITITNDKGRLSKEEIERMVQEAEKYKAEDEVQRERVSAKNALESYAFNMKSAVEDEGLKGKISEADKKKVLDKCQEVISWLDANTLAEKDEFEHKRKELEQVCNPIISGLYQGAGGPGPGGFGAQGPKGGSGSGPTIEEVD", "test": "LC–MS quantitative chemical proteomic assay", "type": "binding", "conditions": "ATP 1 mM"}, "[2]": {"target": "BRAF (Homo sapiens, UniProt P15056)", "sequence (P15056 whole entry)": "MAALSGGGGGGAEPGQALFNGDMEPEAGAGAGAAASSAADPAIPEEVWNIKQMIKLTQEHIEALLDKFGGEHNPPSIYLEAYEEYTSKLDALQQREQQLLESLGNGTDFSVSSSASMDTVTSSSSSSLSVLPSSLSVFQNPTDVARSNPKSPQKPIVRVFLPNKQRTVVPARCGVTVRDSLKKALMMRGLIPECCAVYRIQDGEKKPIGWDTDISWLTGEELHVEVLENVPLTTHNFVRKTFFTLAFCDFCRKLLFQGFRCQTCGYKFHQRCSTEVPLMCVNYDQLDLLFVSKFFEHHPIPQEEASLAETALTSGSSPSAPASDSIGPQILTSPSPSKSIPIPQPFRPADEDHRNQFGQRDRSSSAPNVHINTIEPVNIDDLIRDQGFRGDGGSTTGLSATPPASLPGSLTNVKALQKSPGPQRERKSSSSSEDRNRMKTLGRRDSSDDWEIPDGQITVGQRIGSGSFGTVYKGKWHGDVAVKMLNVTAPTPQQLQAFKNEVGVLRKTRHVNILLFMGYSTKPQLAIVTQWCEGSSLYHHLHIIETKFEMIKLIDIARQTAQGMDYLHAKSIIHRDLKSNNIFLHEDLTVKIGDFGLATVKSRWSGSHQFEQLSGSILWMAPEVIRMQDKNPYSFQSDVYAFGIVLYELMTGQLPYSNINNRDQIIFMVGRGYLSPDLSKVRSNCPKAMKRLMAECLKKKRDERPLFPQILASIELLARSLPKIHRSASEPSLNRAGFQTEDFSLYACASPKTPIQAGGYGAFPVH", "test": "LC–MS quantitative chemical proteomic assay", "type": "binding", "conditions": "ATP 1 mM"}, "[3]": {"target": "T1, recombinant DGKα (Rattus norvegicus, UniProt P51556)", "T1 sequence (P51556 whole entry)": "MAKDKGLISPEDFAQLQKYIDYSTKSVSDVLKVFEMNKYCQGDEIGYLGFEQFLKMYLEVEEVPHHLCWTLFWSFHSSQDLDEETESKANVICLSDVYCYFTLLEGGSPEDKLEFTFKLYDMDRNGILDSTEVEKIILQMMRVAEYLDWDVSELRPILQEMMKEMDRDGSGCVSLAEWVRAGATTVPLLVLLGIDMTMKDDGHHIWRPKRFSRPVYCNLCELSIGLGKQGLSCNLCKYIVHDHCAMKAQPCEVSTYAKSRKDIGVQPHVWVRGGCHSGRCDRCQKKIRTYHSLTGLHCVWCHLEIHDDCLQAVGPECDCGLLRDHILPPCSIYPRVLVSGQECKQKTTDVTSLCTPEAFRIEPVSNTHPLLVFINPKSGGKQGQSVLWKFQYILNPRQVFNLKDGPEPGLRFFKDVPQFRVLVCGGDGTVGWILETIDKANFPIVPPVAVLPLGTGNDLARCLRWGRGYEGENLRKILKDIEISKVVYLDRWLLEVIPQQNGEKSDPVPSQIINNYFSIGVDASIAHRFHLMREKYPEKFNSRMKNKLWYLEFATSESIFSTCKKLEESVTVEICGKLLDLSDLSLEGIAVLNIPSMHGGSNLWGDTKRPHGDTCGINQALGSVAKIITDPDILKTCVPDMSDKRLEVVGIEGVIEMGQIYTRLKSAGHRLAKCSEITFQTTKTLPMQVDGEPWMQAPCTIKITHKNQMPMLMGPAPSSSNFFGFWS", "test": "LC–MS quantitative chemical proteomic assay", "type": "binding"}, "[4]": {"target": "T1, recombinant DGKα", "test": "DAG phosphorylation substrate assay", "type": "biochemical", "conditions": "DGKα-overexpressed HEK293T soluble proteomes", "outline": "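IC50 derived from a dose–response curve of DAG phosphorylation by recombinant DGKα across a range of test compound concentrations. Data are means ± standard error of the mean of two biological replicates, and a 95% confidence interval is given for the IC50.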"}}}
{"smiles": "Nc1ncnc2c1ncn2[C@@H]1O[C@H](COP(=O)(O)OP(=O)(O)OP(=O)(O)O)[C@@H](O)[C@H]1O", "note": "[ATP]", "values": [{"measurement": "SILAC ratio (SR), HSP70-1A K56/HSP70-1B K56", "setting": "[1]", "value": "> 5"}, {"measurement": "SILAC ratio (SR), BRAF", "setting": "[2]", "value": "> 5"}, {"measurement": "blockade of probe labeling at primary ATP-binding sites (DAGKc/DAGKa)", "setting": "[3]; RLM001 10 mM, ATP 1 mM", "value": "near-complete blockade of probe labeling"}, {"measurement": "SILAC ratio (SR), C1-binding site", "setting": "[3]; free ATP (1 mM)", "value": "~ 2"}]}
{"smiles": "Cc1nc2sccn2c(=O)c1CCN1CCC(=C(c2ccccc2)c2ccc(F)cc2)CC1", "note": "[R59022]", "values": [{"measurement": "blockade of recombinant DGKα catalytic activity", "setting": "[4]", "value": "blockade of catalytic activity"}]}
{"smiles": "Cc1nc2sccn2c(=O)c1CCN1CCC(=C(c2ccc(F)cc2)c2ccc(F)cc2)CC1", "note": "[ritanserin]", "values": [{"measurement": "blockade of recombinant DGKα catalytic activity", "setting": "[4]", "value": "blockade of catalytic activity"}]}
